# Experiments:
# Assay type in all cases: functional, cell-based
# [1] = Anticancer activity against human HCT116 cells assessed as inhibition of cell growth after 72 hrs by MTT assay; conditions: HCT-116, 72 h
# Outline: (§1)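 MTT assay at 3,000 cells/well. Cells treated with DMSO or seven concentrations from 0.5 to 50 µM for 24, 48 or 72 h. MTT added 3 h before the end point; formazan dissolved in DMSO and read at 570 and 630 nm. IC50 is the concentration giving 50% growth inhibition. Media: PANC-1, BxPC3 and 1205Lu in DMEM; DU145 and A549 in RPMI 1640; HT29, HCT116 and RKO in McCoy's 5A, all with 10% FBS and pen/strep, at 37 °C and 5% CO2.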
# RKO [2] = assay: Anticancer activity against human RKO cells assessed as inhibition of cell growth after 24 hrs by MTT assay; outline: as §1
# RKO [3] = assay: Anticancer activity against human RKO cells assessed as inhibition of cell growth after 72 hrs by MTT assay; outline: as §1
# [4] = Anticancer activity against human HCT116 cells assessed as inhibition of cell growth after 24 hrs by MTT assay; conditions: HCT-116, 24 h; outline: as §1
# HT-29 [5] = assay: Anticancer activity against human HT-29 cells assessed as inhibition of cell growth after 48 hrs by MTT assay; conditions: HT-29, 48 h; outline: as §1
# HT-29 [6] = assay: Anticancer activity against human HT-29 cells assessed as inhibition of cell growth after 24 hrs by MTT assay; conditions: HT-29, 24 h; outline: as §1
# RKO [7] = assay: Anticancer activity against human RKO cells assessed as inhibition of cell growth after 48 hrs by MTT assay; outline: as §1
# HT-29 [8] = assay: Anticancer activity against human HT-29 cells assessed as inhibition of cell growth after 72 hrs by MTT assay; conditions: HT-29, 72 h; outline: as §1
# [9] = Anticancer activity against human HCT116 cells assessed as inhibition of cell growth after 48 hrs by MTT assay; conditions: HCT-116, 48 h; outline: as §1
# [10] = Anticancer activity against human DU145 cells assessed as inhibition of cell growth after 48 hrs by MTT assay; conditions: DU-145, 48 h; outline: as §1
# [11] = Anticancer activity against human DU145 cells assessed as inhibition of cell growth after 72 hrs by MTT assay; conditions: DU-145, 72 h; outline: as §1
# [12] = Anticancer activity against human PANC1 cells assessed as inhibition of cell growth after 72 hrs by MTT assay; conditions: PANC-1, 72 h; outline: as §1
# A549 [13] = assay: Anticancer activity against human A549 cells assessed as inhibition of cell growth after 48 hrs by MTT assay; conditions: A549, 48 h; outline: as §1
# [14] = Anticancer activity against human BxPC3 cells assessed as inhibition of cell growth after 72 hrs by MTT assay; conditions: BXPC-3, 72 h; outline: as §1
# A549 [15] = assay: Anticancer activity against human A549 cells assessed as inhibition of cell growth after 72 hrs by MTT assay; conditions: A549, 72 h; outline: as §1
# [16] = Anticancer activity against human DU145 cells assessed as inhibition of cell growth after 24 hrs by MTT assay; conditions: DU-145, 24 h; outline: as §1
# [17] = Anticancer activity against human 1205 Lu cells assessed as inhibition of cell growth after 72 hrs by MTT assay; outline: as §1
# [18] = Anticancer activity against human PANC1 cells assessed as inhibition of cell growth after 48 hrs by MTT assay; conditions: PANC-1, 48 h; outline: as §1
# [19] = Anticancer activity against human BxPC3 cells assessed as inhibition of cell growth after 24 hrs by MTT assay; conditions: BXPC-3, 24 h; outline: as §1
# A549 [20] = assay: Anticancer activity against human A549 cells assessed as inhibition of cell growth after 24 hrs by MTT assay; conditions: A549, 24 h; outline: as §1
# [21] = Anticancer activity against human 1205 Lu cells assessed as inhibition of cell growth after 24 hrs by MTT assay; outline: as §1
# [22] = Anticancer activity against human 1205 Lu cells assessed as inhibition of cell growth after 48 hrs by MTT assay; outline: as §1
# [23] = Anticancer activity against human BxPC3 cells assessed as inhibition of cell growth after 48 hrs by MTT assay; conditions: BXPC-3, 48 h; outline: as §1
# [24] = Anticancer activity against human PANC1 cells assessed as inhibition of cell growth after 24 hrs by MTT assay; conditions: PANC-1, 24 h; outline: as §1
SMILES,IC50 [1],IC50 (RKO [2]),IC50 (RKO [3]),IC50 [4],IC50 (HT-29 [5]),IC50 (HT-29 [6]),IC50 (RKO [7]),IC50 (HT-29 [8]),IC50 [9],IC50 [10],IC50 [11],IC50 [12],IC50 (A549 [13]),IC50 [14],IC50 (A549 [15]),IC50 [16],IC50 [17],IC50 [18],IC50 [19],IC50 (A549 [20]),also measured
O=c1[nH]cc(F)c(=O)[nH]1 [FLUOROURACIL],27.8 µM,> 50 µM,6.8 µM,> 50 µM,25 µM,> 50 µM,41.1 µM,6.3 µM,> 50 µM,,,,,,,,,,,,
N=C(N)SCc1ccc2c(c1)C(=O)c1ccccc1C2=O,10.3 µM,28.9 µM,21 µM,20.2 µM,8.1 µM,17 µM,20.4 µM,7.4 µM,10.7 µM,22.9 µM,31.2 µM,6.8 µM,8.7 µM,7.9 µM,7.6 µM,29.8 µM,6.3 µM,7.4 µM,4.1 µM,9.7 µM,IC50 [21]: 9.4 µM; IC50 [22]: 8.5 µM; IC50 [23]: 9 µM; IC50 [24]: 7.6 µM
Cc1noc(C)c1C[Se]C(=N)N,4.6 µM,,,> 50 µM,,,,,45 µM,22 µM,7.4 µM,13.6 µM,2.8 µM,2.4 µM,1.2 µM,> 50 µM,3.4 µM,37.4 µM,> 50 µM,> 50 µM,IC50 [21]: > 50 µM; IC50 [22]: > 50 µM; IC50 [23]: 6.8 µM; IC50 [24]: > 50 µM

# Source: ChEMBL document CHEMBL3779798, “Novel seleno- and thio-urea derivatives with potent in vitro activities against several cancer cell lines” (Eur J Med Chem, 2016)
